Measured values published in PubChem BioAssay.
The source made the active and inactive calls.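 The calls were made as follows, unless noted: active = viability at or below 30% in both replicate assays; inconclusive = viability at or below 30% in just one of the two assays; inactive = the rest.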

Columns and labels:
[1] = reducers of endogenous Her2 protein level, primary screen, SKBR3 breast tumor cells, AlphaScreen, ATP viability (AID 461;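 active = Her2 level under about 52% in both replicate screens, with viability over 70% of control, limit read from the data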;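 as to Her2 level: lower value means less Her2 protein in the cells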;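 as to viability: percent of carrier control wells set as 100% viability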); details: 18-24 h, measured here: SKBR3 viability, ATP luminescence, at 10 µM
[2] = biological target: Receptor tyrosine-protein kinase erbB-2 (Homo sapiens) (UniProt P04626); test: as above; details: 18-24 h, at 10 µM, stronger effect = lower value
[3] = SK-BR-3 cell growth inhibitors, pilot screen, 24 h, human (AID 572;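 active = viability at or below 10% of carrier control in both of two separate runs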;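 also: compound exposure lasted between 18 and 24 h rather than exactly 24 h; 100% = carrier-treated control wells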); details: SK-BR-3 viability, CellTiter-Glo luminescence, at 10 µM, stronger effect = lower value
[4] = HUVEC growth inhibition – cell-based, human, primary screen (AID 575); details: HUVEC proliferation, CellTiter-Glo luminescence, 72 h; at 10 µM; stronger effect = lower value;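 also: 100% = median of untreated cell wells with 0.1% DMSO on each plate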
Procedure, shortened: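 System: primary human umbilical vein endothelial cells; Quantity: 1250 endothelial cells in each well; Buffer or medium: supplemented EBM, 2% fetal bovine serum; Doses: one dose, 10 µM final, 0.1% DMSO; Incubation: 72 h compound incubation; Technique: ATP-based CellTiter-Glo luminescent read; Evaluation: percent of median DMSO-control luminescence; Controls: vehicle and MePR control wells.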

[5] = growth inhibitors of H69AR lung tumor, primary screen, human, duplicate replicates (AID 580;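 active = viability at or under a set limit in both replicates, limit being median viability minus 3 SD, cut at about 48% in these data, passing the limit was not always enough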;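 also: 100% = mean luminescence of untreated wells and 0% = no signal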); details: H69AR lung tumor cells viability, ATP luminescence, 72 h; at 10 µM; stronger effect = lower value
[6] = reversal of MRP1-mediated doxorubicin resistance, pilot screen, H69AR cells, doxorubicin co-treatment (AID 601;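 active = viability loss from added drug above about 55%, and viability with drug at most 40%, in both replicates, limit read from the data, passing the limit was not always enough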); details: CellTiter-Glo, 72 h, at 10 µM; for differential viability (reversal): stronger effect = higher value
[7] = 384-well plate pilot, post-Golgi transport modulator project, inhibition of yeast transport mutant growth (AID 636; in the data active = inhibition above about 31%); details: absorbance 615 nm, about 18 h, stronger effect = higher value
[8] = growth suppression of yeast trafficking mutant, preliminary HTS, modulators of trafficking downstream of Golgi apparatus project, 1536-format plate, OD 615 nm (AID 637; in the data active = inhibition above about 30%); details: yeast transport mutant growth, absorbance 615 nm, 18 h; stronger effect = higher value
[9] = H69AR cells + 2 uM doxorubicin, measured here: viability with 2 uM doxorubicin, stronger effect = lower value
[10] = H69AR cells, compound alone cytotoxicity

Chain of Receptor tyrosine-protein kinase erbB-2 (Homo sapiens) (P04626 whole entry, looked up): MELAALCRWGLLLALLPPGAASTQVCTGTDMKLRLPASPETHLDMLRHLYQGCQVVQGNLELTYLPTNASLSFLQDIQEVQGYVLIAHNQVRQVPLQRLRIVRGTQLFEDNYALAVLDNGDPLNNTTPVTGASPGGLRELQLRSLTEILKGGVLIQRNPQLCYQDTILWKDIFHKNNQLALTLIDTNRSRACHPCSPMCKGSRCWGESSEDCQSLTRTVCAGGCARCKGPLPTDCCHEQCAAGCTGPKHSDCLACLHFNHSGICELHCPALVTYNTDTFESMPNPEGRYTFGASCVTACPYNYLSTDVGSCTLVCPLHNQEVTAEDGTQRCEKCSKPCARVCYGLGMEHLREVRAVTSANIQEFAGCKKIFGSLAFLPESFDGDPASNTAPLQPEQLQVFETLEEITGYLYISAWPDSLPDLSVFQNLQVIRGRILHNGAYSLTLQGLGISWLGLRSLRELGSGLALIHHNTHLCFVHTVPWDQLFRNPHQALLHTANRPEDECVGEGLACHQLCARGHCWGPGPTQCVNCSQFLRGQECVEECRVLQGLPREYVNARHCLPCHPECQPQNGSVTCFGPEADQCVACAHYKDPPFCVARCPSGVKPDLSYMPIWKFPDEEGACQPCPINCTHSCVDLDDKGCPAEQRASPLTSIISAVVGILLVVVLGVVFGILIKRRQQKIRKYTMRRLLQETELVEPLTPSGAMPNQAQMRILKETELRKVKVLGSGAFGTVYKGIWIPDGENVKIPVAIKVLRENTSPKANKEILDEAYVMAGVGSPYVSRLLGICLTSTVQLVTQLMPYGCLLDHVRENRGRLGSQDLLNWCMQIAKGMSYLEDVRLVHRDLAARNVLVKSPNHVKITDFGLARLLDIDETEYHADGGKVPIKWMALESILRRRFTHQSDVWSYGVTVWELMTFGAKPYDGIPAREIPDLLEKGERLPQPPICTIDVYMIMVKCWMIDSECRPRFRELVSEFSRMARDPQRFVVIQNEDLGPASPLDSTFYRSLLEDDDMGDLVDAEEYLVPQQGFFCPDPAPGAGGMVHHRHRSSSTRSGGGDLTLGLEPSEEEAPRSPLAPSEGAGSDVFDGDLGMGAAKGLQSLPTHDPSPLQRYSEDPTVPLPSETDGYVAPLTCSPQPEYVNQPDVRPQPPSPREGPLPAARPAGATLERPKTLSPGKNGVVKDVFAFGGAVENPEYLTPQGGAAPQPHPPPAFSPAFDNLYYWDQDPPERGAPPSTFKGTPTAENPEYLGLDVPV

N#Cc1c(NC(=O)CSc2nc(N)cc(=O)[nH]2)sc2c1CCCCCC2
viability [1]: 104% | Her2 level [2]: 90% (inactive) | viability [3]: 104% (inactive) | viability [4]: 59.9% (inactive) | viability [5]: 91.5% (inactive) | differential viability (reversal) ([6]; H69AR cells + 2 uM doxorubicin): 5.43% (inactive) | viability [6, 9]: 86.1% | viability [6, 10]: 91.5% | inhibition [7]: -0.66% (inactive) | inhibition [8]: -10% (inactive)

CCCn1c(N)c(C(=O)CSc2nnc(Cc3ccccc3)o2)c(=O)n(C)c1=O
viability [1]: 104% | Her2 level [2]: 90.5% (inactive) | viability [3]: 104% (inactive) | viability [4]: 75.2% (inactive) | viability [5]: 84.6% (inactive) | differential viability (reversal) ([6]; H69AR cells + 2 uM doxorubicin): -13.6% (inactive) | viability [6, 9]: 98.2% | viability [6, 10]: 84.6% | inhibition [7]: 0.65% (inactive) | inhibition [8]: 3.93% (inactive)

Cc1cc(C(=O)CSCc2nnc3n(CCC(C)C)c(=O)c4ccccc4n23)c(C)n1C
viability [1]: 99.5% | Her2 level [2]: 84% (inactive) | viability [3]: 99.5% (inactive) | viability [4]: 84.2% (inactive) | viability [5]: 67.3% (inactive) | differential viability (reversal) ([6]; H69AR cells + 2 uM doxorubicin): 0.59% (inactive) | viability [6, 9]: 66.8% | viability [6, 10]: 67.3% | inhibition [7]: -1.84% (inactive) | inhibition [8]: -0.73% (inactive)

COc1ccc(/C(O)=C2/C(=O)C(=O)N(CCCN(C)C)C2c2ccco2)cc1Cl (stereo not given)
viability [1]: 104% | Her2 level [2]: 98.5% (inactive) | viability [3]: 104% (inactive) | viability [4]: 120% (inactive) | viability [5]: 95.8% (inactive) | differential viability (reversal) ([6]; H69AR cells + 2 uM doxorubicin): 7.21% (inactive) | viability [6, 9]: 88.6% | viability [6, 10]: 95.8% | inhibition [7]: -6.62% (inactive) | inhibition [8]: -10.7% (inactive)

Cc1ccc(NC(=O)CCN2CCc3ccccc3C2)cc1
viability [1]: 91.5% | Her2 level [2]: 92.5% (inactive) | viability [3]: 91.5% (inactive) | viability [4]: 109% (inactive) | viability [5]: 99.7% (inactive) | differential viability (reversal) ([6]; H69AR cells + 2 uM doxorubicin): -0.975% (inactive) | viability [6, 9]: 101% | viability [6, 10]: 99.7% | inhibition [7]: -5.21% (inactive) | inhibition [8]: -4.92% (inactive)

Cc1nnc(SCC(=O)N2c3ccccc3CC2C)s1 (stereo not given)
viability [1]: 105% | Her2 level [2]: 106% (inactive) | viability [3]: 105% (inactive) | viability [4]: 99.3% (inactive) | viability [5]: 92% (inactive) | differential viability (reversal) ([6]; H69AR cells + 2 uM doxorubicin): -0.71% (inactive) | viability [6, 9]: 92.7% | viability [6, 10]: 92% | inhibition [7]: -1.73% (inactive) | inhibition [8]: 0.81% (inactive)

Cn1c(=O)c(C(=O)Nc2cccnc2)c(O)c2ccccc21
viability [1]: 81% | Her2 level [2]: 59.5% (inactive) | viability [3]: 81% (inactive) | viability [4]: 105% (inactive) | viability [5]: 88.4% (inactive) | differential viability (reversal) ([6]; H69AR cells + 2 uM doxorubicin): -9.81% (inactive) | viability [6, 9]: 98.2% | viability [6, 10]: 88.4% | inhibition [7]: -3.65% (inactive) | inhibition [8]: 2.46% (inactive)

Cc1cccc2c1N(CC(=O)OC(C)C)C(=O)C2=O
viability [1]: 76.5% | Her2 level [2]: 103% (inactive) | viability [3]: 76.5% (inactive) | viability [4]: 95% (inactive) | viability [5]: 75.2% (inactive) | differential viability (reversal) ([6]; H69AR cells + 2 uM doxorubicin): -3.31% (inactive) | viability [6, 9]: 78.5% | viability [6, 10]: 75.2% | inhibition [7]: 1.67% (inactive) | inhibition [8]: 6.67% (inactive)

CCOC(=O)c1nnn(CC(=O)Nc2cccc(OC)c2)c1C(=O)OCC
viability [1]: 92.5% | Her2 level [2]: 86.5% (inactive) | viability [3]: 92.5% (inactive) | viability [4]: 100% (inactive) | viability [5]: 83.7% (inactive) | differential viability (reversal) ([6]; H69AR cells + 2 uM doxorubicin): -2.59% (inactive) | viability [6, 9]: 86.3% | viability [6, 10]: 83.7% | inhibition [7]: -4.53% (inactive) | inhibition [8]: 0.98% (inactive)

O=C1OCc2cc(NC(=O)C3CCCO3)ccc21 (stereo not given)
viability [1]: 92.5% | Her2 level [2]: 122% (inactive) | viability [3]: 92.5% (inactive) | viability [4]: 101% (inactive) | viability [5]: 104% (inactive) | differential viability (reversal) ([6]; H69AR cells + 2 uM doxorubicin): -0.78% (inactive) | viability [6, 9]: 105% | viability [6, 10]: 104% | inhibition [7]: 1.84% (inactive) | inhibition [8]: -1.83% (inactive)

Cc1ccc(Oc2ccc(-c3nc(N)nc(N)n3)cc2)cc1
viability [1]: 112% | Her2 level [2]: 82% (inactive) | viability [3]: 112% (inactive) | viability [4]: 76.6% (inactive) | viability [5]: 108% (inactive) | differential viability (reversal) ([6]; H69AR cells + 2 uM doxorubicin): 23.1% (inactive) | viability [6, 9]: 84.8% | viability [6, 10]: 108% | inhibition [7]: -5.33% (inactive) | inhibition [8]: 2.1% (inactive)

COc1ccc(-c2cc(C(F)(F)F)nc(SCC(=O)NCc3ccco3)n2)cc1OC
viability [1]: 96.5% | Her2 level [2]: 84% (inactive) | viability [3]: 96.5% (inactive) | viability [4]: 68.1% (inactive) | viability [5]: 55.2% (inactive) | differential viability (reversal) ([6]; H69AR cells + 2 uM doxorubicin): -25.6% (inactive) | viability [6, 9]: 80.9% | viability [6, 10]: 55.2% | inhibition [7]: -0.66% (inactive) | inhibition [8]: -0.32% (inactive)

COc1ccccc1C(=O)Nc1ccc(N2CCN(S(C)(=O)=O)CC2)cc1
viability [1]: 99.5% | Her2 level [2]: 106% (inactive) | viability [3]: 99.5% (inactive) | viability [4]: 144% (inactive) | viability [5]: 97.2% (inactive) | differential viability (reversal) ([6]; H69AR cells + 2 uM doxorubicin): 12.7% (inactive) | viability [6, 9]: 84.5% | viability [6, 10]: 97.2% | inhibition [7]: -1.89% (inactive) | inhibition [8]: -4% (inactive)

O=C(CCC(=O)N1CCc2ccccc2C1)N1CCN(S(=O)(=O)c2ccccc2)CC1
viability [1]: 82% | Her2 level [2]: 116% (inactive) | viability [3]: 82% (inactive) | viability [4]: 84.4% (inactive) | viability [5]: 90.6% (inactive) | differential viability (reversal) ([6]; H69AR cells + 2 uM doxorubicin): -0.59% (inactive) | viability [6, 9]: 91.2% | viability [6, 10]: 90.6% | inhibition [7]: 4.81% (inactive) | inhibition [8]: 12.9% (inactive)

Cc1ccc(S(=O)(=O)N2CCCC2C(=O)OCc2nc3ccccc3s2)cc1 (stereo not given)
viability [1]: 85.5% | Her2 level [2]: 80.5% (inactive) | viability [3]: 85.5% (inactive) | viability [4]: 79.7% (inactive) | viability [5]: 99.2% (inactive) | differential viability (reversal) ([6]; H69AR cells + 2 uM doxorubicin): 0.14% (inactive) | viability [6, 9]: 99.1% | viability [6, 10]: 99.2% | inhibition [7]: -7.95% (inactive) | inhibition [8]: -5.4% (inactive)
